pIC50: −log10 of the molar value. Calls of active or inactive are those of the source. The calls are words filed in the database; no cut-off is given here.
How the values were obtained:
SW-620 [1] = assay: Cytotoxicity in human SW620 cells assessed as reduction in cell viability incubated for 72 hrs by MTT assay; assay type: functional, cell-based; settings: SW-620, 72 h
Procedure, shortened: (§1)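 Cells in DMEM or RPMI 1640 with 10% FBS and 1% penicillin/streptomycin were seeded at 6 × 10^3/well and grown 24 h at 37 °C, 5% CO2. They were exposed 72 h to graded compound concentrations (DMSO under 0.1%). MTT (5 mg/mL, 10 µL) was added for 4 h at 37 °C and formazan dissolved in DMSO. A492 was read against a 630 nm reference, and IC50 came from concentration–response curves.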

[2] = molecular target: T1, Aurora kinase A (Homo sapiens) (UniProt O14965); assay: Inhibition of Aurora A (unknown origin) at 0.2 uM pre-incubated for 10 mins before FAM-labeled peptide substrate addition by mobility shift assay relative to control
T1 sequence (whole entry): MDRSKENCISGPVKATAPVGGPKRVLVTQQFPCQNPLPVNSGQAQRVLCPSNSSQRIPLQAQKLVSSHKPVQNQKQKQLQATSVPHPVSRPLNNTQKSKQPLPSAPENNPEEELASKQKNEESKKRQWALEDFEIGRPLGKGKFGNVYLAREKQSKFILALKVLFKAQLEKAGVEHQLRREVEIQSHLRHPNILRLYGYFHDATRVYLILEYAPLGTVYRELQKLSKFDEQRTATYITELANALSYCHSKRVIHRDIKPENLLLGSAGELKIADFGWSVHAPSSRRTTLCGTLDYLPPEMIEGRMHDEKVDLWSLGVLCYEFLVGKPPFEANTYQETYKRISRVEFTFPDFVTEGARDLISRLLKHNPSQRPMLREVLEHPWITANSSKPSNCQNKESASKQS

[3] = molecular target: Aurora kinase B (Homo sapiens) (UniProt Q96GD4); assay: Inhibition of Aurora B (unknown origin) at 0.2 uM pre-incubated for 10 mins before FAM-labeled peptide substrate addition by mobility shift assay relative to control
HT-29 = assay: Cytotoxicity in human HT-29 cells assessed as reduction in cell viability incubated for 72 hrs by MTT assay; assay type: functional, cell-based; settings: HT-29, 72 h; procedure, shortened: as §1
NCI-H1975 = assay: Cytotoxicity in human NCI-H1975 cells assessed as reduction in cell viability incubated for 72 hrs by MTT assay; assay type: functional, cell-based; settings: NCI-H1975, 72 h; procedure, shortened: as §1
HeLa = assay: Cytotoxicity in human HeLa cells assessed as reduction in cell viability incubated for 72 hrs by MTT assay; assay type: functional, cell-based; procedure, shortened: as §1
SW-620 [4] = assay: Antiproliferative activity against human SW620 cells assessed as cell confluence level at 10 ug/ml incubated up to 84 hrs and measured every 1 hr by IncuCyte live-cell imaging assay (reference value: 86.5%); assay type: functional
Procedure, shortened: (§2)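 SW620 cells seeded at 5 × 10^3/well and grown 24 h at 37 °C, 5% CO2 inside the IncuCyte. Compounds were then added at 0.12–10.0 µg/mL, with 0.1% DMSO as vehicle control. Phase-contrast images were taken with a 10× objective every 1 h for 84 h. Confluence was scored from the images, in triplicate.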

SW-620 [5] = assay: Antiproliferative activity against human SW620 cells assessed as effect on cell confluence level at 0.12 to 3.33 ug/ml incubated up to 84 hrs and measured every 1 hr by IncuCyte live-cell imaging assay; assay type: functional, cell-based; procedure, shortened: as §2
SW-620 [6] = assay: Antiproliferative activity against human SW620 cells assessed as cell confluence level at 10 ug/ml incubated up to 84 hrs and measured every 1 hr by phase contrast microscopy (reference value: 86.5%); assay type: functional; procedure, shortened: as §2
SW-620 [7] = assay: Antiproliferative activity against human SW620 cells assessed as effect on cell confluence level at 0.12 to 3.33 ug/ml incubated up to 84 hrs and measured every 1 hr by phase contrast microscopy; assay type: functional, cell-based; procedure, shortened: as §2
SW-620 [8] = assay: Cytotoxicity against human SW620 cells assessed as increase in dead cell number at 10 ug/ml incubated for 5 hrs by IncuCyte live-cell imaging assay; assay type: functional, cell-based
Procedure, shortened: (§3)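 Live-cell kinetic imaging of SW620 cells (5 × 10^3/well, 24 h pre-culture at 37 °C, 5% CO2) exposed to 0.12–10.0 µg/mL compound or 0.1% DMSO. Red-fluorescent cells were counted as dead cells, imaged with a 10× objective hourly for 84 h, in triplicate.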

SW-620 [9] = assay: Cytotoxicity against human SW620 cells assessed as increase in dead cell number at 10 ug/ml incubated for 36 hrs by IncuCyte live-cell imaging assay; assay type: functional, cell-based; procedure, shortened: as §3
SW-620 [10] = assay: Induction of apoptosis in human SW620 cells at 3.33 ug/ml incubated for 36 hrs by IncuCyte live-cell imaging assay; assay type: functional, cell-based
Procedure, shortened: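 Apoptosis kinetics by IncuCyte imaging: SW620 cells at 5 × 10^3/well were pre-grown 24 h at 37 °C, 5% CO2, then given compound (0.12–10.0 µg/mL) or 0.1% DMSO. Green-fluorescent apoptotic cells were counted on images taken with a 10× objective every 1 h over 48 h, in triplicate.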

Sequence of Aurora kinase B (Homo sapiens) (Q96GD4 whole entry): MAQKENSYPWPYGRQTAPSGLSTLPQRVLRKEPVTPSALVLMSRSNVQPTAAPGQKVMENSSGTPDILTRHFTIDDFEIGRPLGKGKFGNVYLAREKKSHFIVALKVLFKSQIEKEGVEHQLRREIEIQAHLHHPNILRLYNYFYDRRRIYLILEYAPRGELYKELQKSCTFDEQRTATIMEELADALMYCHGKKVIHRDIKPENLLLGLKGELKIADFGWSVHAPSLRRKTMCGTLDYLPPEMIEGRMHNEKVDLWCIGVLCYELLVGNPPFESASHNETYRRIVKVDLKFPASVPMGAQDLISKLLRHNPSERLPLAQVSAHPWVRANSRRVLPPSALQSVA

| Compound | inhibition [2] | inhibition [3] | pIC50 (SW-620 [1]) | further results |
| --- | --- | --- | --- | --- |
| COc1cc2nccc(Oc3ccc(NC(=O)c4cnc(Cl)cc4Nc4cccc(Cl)c4)cc3)c2cc1OC | 55.1% | 31.9% | 5.36 |  |
| COc1cc2nccc(Oc3ccc(NC(=O)c4cccnc4Nc4ccc(F)c(Br)c4)cc3F)c2cc1OC | 48.4% | 40.7% | 5.73 |  |
| COc1cc2nccc(Oc3ccc(NC(=O)c4cnc(Cl)cc4Nc4ccccc4)cc3)c2cc1OC | 48.2% | 52.1% | 5.72 |  |
| COc1cc2nccc(Oc3ccc(NC(=O)c4cn(C)c(=O)cc4Nc4ccccc4)cc3)c2cc1OC | 40.9% | 31.1% | 5.35 |  |
| COc1cc2nccc(Oc3ccc(NC(=O)c4cnc(Cl)cc4Nc4ccccc4Br)cc3)c2cc1OC | 78.2% | 56.1% | 5.16 | pIC50 (HT-29): < 4.70; pIC50 (NCI-H1975): 5.10; pIC50 (HeLa): < 4.70 |
| COc1cc2nccc(Oc3ccc(NC(=O)C4(C(=O)Nc5ccc(F)cc5)CC4)cc3)c2cc1OC [CABOZANTINIB] |  | 38.3% | 5.47 | Activity (SW-620 [4]): 40.9%; Activity (SW-620 [5]): inactive; Activity (SW-620 [6]): 40.9%; Activity (SW-620 [7]): inactive; pIC50 (HT-29): 5.02; pIC50 (NCI-H1975): 5.18; pIC50 (HeLa): < 4.70 |
| COc1cc2nccc(Oc3ccc(NC(=O)c4c(Nc5ccc(F)c(Br)c5)cc(C)nc4Cl)cc3F)c2cc1OC | 0.6% | 17.7% |  |  |
| COc1cc2nccc(Oc3ccc(NC(=O)c4cnc(Cl)cc4Nc4ccc(Br)cc4F)cc3)c2cc1OC | 70% | 31.6% | 5.61 | pIC50 (HT-29): < 4.70; pIC50 (HeLa): < 4.70 |

The next lines start with results.

| inhibition [2] | inhibition [3] | Compound | pIC50 (SW-620 [1]) | further results |
| --- | --- | --- | --- | --- |
| 48.6% | 49.6% | COc1cc2nccc(Oc3ccc(NC(=O)c4cnc(Cl)cc4Nc4cccc(F)c4)cc3)c2cc1OC | 5.29 |  |
| 51.5% | 50.1% | COc1cc2nccc(Oc3ccc(NC(=O)c4cnc(Cl)cc4Nc4ccccc4F)cc3)c2cc1OC | 5.09 |  |
| 51.9% | 38.5% | COc1cc2nccc(Oc3ccc(NC(=O)c4cnc(Cl)cc4Nc4ccc(Cl)cc4)cc3)c2cc1OC | 5.62 |  |
| 6.6% | 13.7% | COc1cc2nccc(Oc3ccc(NC(=O)c4cnc5ccc(Br)cc5c4Nc4ccc(F)c(Br)c4)cc3F)c2cc1OC |  |  |
| 47.1% | 51.6% | COc1cc2nccc(Oc3ccc(NC(=O)c4cnc(Cl)cc4Nc4ccc(F)cc4)cc3)c2cc1OC | 5.17 |  |
| 82.9% | 30.5% | COc1cc2nccc(Oc3ccc(NC(=O)c4cnc(Cl)cc4Nc4ccc(F)c(Br)c4)cc3F)c2cc1OC | 6.21 | Activity (SW-620 [4]): inactive; Activity (SW-620 [5]): inactive; Activity (SW-620 [6]): inactive; Activity (SW-620 [7]): inactive; Activity (SW-620 [8]): Active; Activity (SW-620 [9]): Active; Activity (SW-620 [10]): inactive; pIC50 (HT-29): < 4.70; pIC50 (NCI-H1975): 5.97; pIC50 (HeLa): < 4.70 |
| 81.3% | 30.1% | COc1cc2nccc(Oc3ccc(NC(=O)c4cnc(Cl)cc4Nc4ccc(F)c(Br)c4)cc3)c2cc1OC | 5.88 | Activity (SW-620 [4]): 42.6%; Activity (SW-620 [5]): inactive; Activity (SW-620 [6]): 42.6%; Activity (SW-620 [7]): inactive; Activity (SW-620 [10]): inactive; pIC50 (HT-29): < 4.70; pIC50 (NCI-H1975): 5.45; pIC50 (HeLa): < 4.70 |
| 29.9% | 38.7% | COc1cc2nccc(Oc3ccc(NC(=O)c4c[nH]c(=O)cc4Nc4ccccc4)cc3)c2cc1OC | 4.72 |  |
| 68.3% | 57.1% | COc1cc2nccc(Oc3ccc(NC(=O)c4cnc(Cl)cc4Nc4ccccc4Cl)cc3)c2cc1OC | 5.44 |  |
| 59.9% | 46.3% | COc1cc2nccc(Oc3ccc(NC(=O)c4cnc(Cl)cc4Nc4cccc5ccccc45)cc3)c2cc1OC |  |  |

Reference: ChEMBL document CHEMBL4385642, “Optimization and biological evaluation of nicotinamide derivatives as Aurora kinase inhibitors” (Bioorg Med Chem, 2019)
